Assays:
[1] = target: T1, Adrenergic receptor alpha-1 (Rattus norvegicus, UniProt P15823+P23944+P43140); test: Binding affinity to alpha-1 adrenergic receptor determined by measurement of [3H]prazosin displacement from rat cortical membrane
T1 sequence (P15823 whole entry): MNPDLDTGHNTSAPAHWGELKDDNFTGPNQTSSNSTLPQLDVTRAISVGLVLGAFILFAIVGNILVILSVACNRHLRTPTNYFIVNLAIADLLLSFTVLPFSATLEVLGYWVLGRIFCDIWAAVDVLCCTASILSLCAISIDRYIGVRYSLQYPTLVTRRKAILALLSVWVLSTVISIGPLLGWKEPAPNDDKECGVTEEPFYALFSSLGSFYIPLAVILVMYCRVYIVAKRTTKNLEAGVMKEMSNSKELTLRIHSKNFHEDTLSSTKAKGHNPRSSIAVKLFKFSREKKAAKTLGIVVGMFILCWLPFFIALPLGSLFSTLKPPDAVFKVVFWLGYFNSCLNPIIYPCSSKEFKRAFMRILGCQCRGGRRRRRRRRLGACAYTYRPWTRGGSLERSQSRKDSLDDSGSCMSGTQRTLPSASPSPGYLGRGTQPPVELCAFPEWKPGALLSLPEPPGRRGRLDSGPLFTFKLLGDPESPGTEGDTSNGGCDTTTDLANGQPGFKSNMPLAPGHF
T1 sequence (P23944 whole entry): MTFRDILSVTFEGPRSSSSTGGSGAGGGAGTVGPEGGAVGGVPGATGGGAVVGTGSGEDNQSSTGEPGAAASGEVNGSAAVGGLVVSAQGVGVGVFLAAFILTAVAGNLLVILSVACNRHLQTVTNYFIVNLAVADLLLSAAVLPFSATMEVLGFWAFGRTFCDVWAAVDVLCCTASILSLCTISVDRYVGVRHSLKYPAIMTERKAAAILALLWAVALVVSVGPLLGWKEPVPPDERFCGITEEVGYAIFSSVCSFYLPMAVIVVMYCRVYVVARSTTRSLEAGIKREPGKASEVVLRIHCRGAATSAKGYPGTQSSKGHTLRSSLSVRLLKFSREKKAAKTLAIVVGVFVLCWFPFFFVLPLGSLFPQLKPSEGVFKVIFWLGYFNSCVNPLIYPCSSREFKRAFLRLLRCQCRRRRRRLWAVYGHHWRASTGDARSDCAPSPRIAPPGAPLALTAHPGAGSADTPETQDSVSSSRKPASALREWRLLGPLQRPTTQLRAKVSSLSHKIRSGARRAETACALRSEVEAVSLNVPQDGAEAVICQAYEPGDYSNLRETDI
T1 sequence (P43140 whole entry): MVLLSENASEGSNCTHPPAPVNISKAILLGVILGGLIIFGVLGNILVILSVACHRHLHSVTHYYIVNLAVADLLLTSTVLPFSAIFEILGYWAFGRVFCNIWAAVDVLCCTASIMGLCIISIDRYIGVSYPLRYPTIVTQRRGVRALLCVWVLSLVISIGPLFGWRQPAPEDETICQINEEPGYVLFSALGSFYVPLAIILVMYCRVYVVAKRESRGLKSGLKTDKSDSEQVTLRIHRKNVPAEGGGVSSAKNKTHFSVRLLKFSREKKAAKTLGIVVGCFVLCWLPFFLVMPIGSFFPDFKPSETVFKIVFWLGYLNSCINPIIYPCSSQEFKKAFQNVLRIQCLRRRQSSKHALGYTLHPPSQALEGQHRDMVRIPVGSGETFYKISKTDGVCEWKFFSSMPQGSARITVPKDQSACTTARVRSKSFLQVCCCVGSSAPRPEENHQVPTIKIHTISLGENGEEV
How it was run: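 Male Sprague-Dawley rat (150-200 g) cerebral cortex membranes, washed in 50 mM Tris-HCl/0.5 mM EDTA pH 7.4. 250 µg membrane protein incubated with 0.5 nM [3H]prazosin for 30 min at 25 °C in a 0.5 mL volume. Nonspecific binding defined by 10 µM phentolamine. IC50 estimated graphically; Ki calculated by Cheng-Prusoff.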

[2] = target: T2, Adrenergic receptor alpha-2 (Rattus norvegicus, UniProt P22086+P19328+P22909); test: Binding affinity to alpha-2 adrenergic receptor determined by measurement of [3H]yohimbine displacement from rat cortical membrane
T2 sequence (P22086 whole entry): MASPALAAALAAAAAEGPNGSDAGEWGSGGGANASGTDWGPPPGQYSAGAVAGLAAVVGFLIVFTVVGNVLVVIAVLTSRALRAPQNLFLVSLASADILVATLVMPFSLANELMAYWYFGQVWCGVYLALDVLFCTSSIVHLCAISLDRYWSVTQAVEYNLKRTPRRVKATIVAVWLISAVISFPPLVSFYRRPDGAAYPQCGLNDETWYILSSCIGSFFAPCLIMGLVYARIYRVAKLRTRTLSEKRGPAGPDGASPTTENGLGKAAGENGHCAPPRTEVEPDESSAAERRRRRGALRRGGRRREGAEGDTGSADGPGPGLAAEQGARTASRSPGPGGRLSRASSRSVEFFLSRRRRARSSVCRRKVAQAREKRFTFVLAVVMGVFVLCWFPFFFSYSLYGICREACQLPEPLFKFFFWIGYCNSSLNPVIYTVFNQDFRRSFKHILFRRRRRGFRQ
T2 sequence (P19328 whole entry): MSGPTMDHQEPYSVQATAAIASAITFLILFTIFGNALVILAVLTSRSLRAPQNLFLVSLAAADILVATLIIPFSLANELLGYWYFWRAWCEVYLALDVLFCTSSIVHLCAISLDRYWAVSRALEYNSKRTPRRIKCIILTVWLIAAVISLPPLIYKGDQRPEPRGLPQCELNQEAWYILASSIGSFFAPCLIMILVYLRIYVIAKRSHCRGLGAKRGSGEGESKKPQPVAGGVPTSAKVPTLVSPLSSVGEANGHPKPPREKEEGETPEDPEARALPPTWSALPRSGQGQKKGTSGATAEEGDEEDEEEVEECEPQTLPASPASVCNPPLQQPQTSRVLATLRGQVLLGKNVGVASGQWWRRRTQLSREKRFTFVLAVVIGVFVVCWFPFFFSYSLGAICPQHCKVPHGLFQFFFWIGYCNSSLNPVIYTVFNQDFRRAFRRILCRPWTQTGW
T2 sequence (P22909 whole entry): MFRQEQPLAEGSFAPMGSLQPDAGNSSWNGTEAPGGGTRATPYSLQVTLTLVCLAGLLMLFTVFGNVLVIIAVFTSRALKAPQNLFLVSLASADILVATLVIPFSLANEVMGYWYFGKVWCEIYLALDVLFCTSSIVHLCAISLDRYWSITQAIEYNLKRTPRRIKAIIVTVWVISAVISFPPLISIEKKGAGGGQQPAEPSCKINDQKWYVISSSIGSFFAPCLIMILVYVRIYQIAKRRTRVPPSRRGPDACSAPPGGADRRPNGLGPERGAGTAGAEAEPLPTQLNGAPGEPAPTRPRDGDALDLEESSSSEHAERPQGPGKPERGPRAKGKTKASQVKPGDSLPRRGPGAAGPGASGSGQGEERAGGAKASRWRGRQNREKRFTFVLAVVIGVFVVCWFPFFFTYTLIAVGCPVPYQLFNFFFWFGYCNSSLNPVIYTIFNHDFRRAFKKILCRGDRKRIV

| Compound | Log Ki [1] | Log Ki [2] |
| --- | --- | --- |
| COc1ccc2c(c1)CCN1C[C@@H]3CCCN(S(C)(=O)=O)[C@@H]3C[C@@H]21 | -4.85 | -6.88 |
| CS(=O)(=O)N1CC[C@H]2C[C@H]3c4ccccc4CCN3C[C@H]2C1 | -5.2 | -6.4 |
| CS(=O)(=O)N1CCC[C@@H]2CN(CCc3ccccc3)CC[C@@H]21 | -5.51 | -6.12 |
| COc1cc2c(cc1OC)[C@@H]1C[C@H]3[C@H](CCCN3S(=O)(=O)CC(C)C)CN1CC2 | -4.46 | -8.1 |
| COc1ccc2c(c1)CCN1C[C@H]3CCCN(S(N)(=O)=O)[C@H]3C[C@@H]21 | -4.92 | -8.43 |
| CN(C)S(=O)(=O)N1CCC[C@@H]2CN3CCc4ccccc4[C@@H]3C[C@@H]21 | -6.03 | -8.74 |
| CN1C[C@@H]2CCCN(S(C)(=O)=O)[C@@H]2C[C@H]1c1ccc2c(c1)OCO2 | -5.55 | -6.13 |
| CS(=O)(=O)N1CCC[C@@H]2CN3CCc4cc5c(cc4[C@@H]3C[C@H]21)OCO5 | -5.32 | -9.19 |
| CS(=O)(=O)N1CCC[C@@H]2CN3CCc4ccc(F)cc4[C@@H]3C[C@@H]21 | -5.21 | -8.04 |
| CS(=O)(=O)N1CCC[C@H]2CN3CCc4c([nH]c5ccccc45)[C@@H]3C[C@H]21 | -5.15 | -6.26 |
| O=S(=O)(c1ccc(F)cc1)N1CCC[C@@H]2CN3CCc4ccccc4[C@@H]3C[C@@H]21 | -5.38 | -8.69 |
| Nc1ccc(S(=O)(=O)N2CCC[C@@H]3CN4CCc5ccccc5[C@@H]4C[C@@H]32)cc1 | -5.33 | -8.66 |
| COc1ccc2c(c1)CCN1C[C@H]3CCCN(S(=O)(=O)NC(C)(C)C)[C@H]3C[C@@H]21 | -5.26 | -7.78 |
| CC(C)CS(=O)(=O)N(C)[C@@H]1CCN2CCc3ccccc3[C@@H]2C1 | -5.7 | -8.04 |
| COc1ccc2c(c1)CCN1C[C@H]3CCCN(S(=O)(=O)c4cccs4)[C@@H]3C[C@@H]21 | -5.01 | -8.83 |
| CS(=O)(=O)N1CCC[C@@H]2CN3CCc4cc(O)ccc4[C@@H]3C[C@@H]21 | -5.27 | -8.2 |
| CS(=O)(=O)N1CCC[C@H]2CN3CCc4ccccc4[C@@H]3C[C@@H]21 | -5.65 | -7.25 |
| CS(=O)(=O)N1CCC[C@H]2[C@H]3c4cc5c(cc4CCN3CC[C@@H]21)OCO5 | -5.06 | -6.4 |
| O=S(=O)(c1ccc(Cl)cc1)N1CCC[C@@H]2CN3CCc4ccccc4[C@@H]3C[C@@H]21 | -5.19 | -8.3 |
| COc1ccc2c(c1Br)CCN1C[C@H]3CCCN(S(C)(=O)=O)[C@@H]3C[C@@H]21 | -5.35 | -8.3 |
| Cc1ccc2c(c1)CCN1C[C@H]3CCCN(S(C)(=O)=O)[C@H]3C[C@@H]21 | -4.89 | -9.15 |
| C=CS(=O)(=O)N1CCC[C@@H]2CN3CCc4cc(OC)ccc4[C@@H]3C[C@@H]21 | -5.33 | -8.82 |
| CCCCS(=O)(=O)N1CCC[C@H]2CN3CCc4ccccc4[C@@H]3C[C@H]21 | -5.76 | -5.82 |
| COc1ccc2c(c1)CCN1C[C@H]3CCCN(S(=O)(=O)CCl)[C@@H]3C[C@@H]21 | -5.13 | -8.95 |
| COc1cccc2c1[C@@H]1C[C@H]3[C@H](CCCN3S(C)(=O)=O)CN1CC2 | -5.48 | -8.65 |
| COc1ccc2c(c1)CCN1C[C@H]3CCCN(S(=O)(=O)Cc4ccccc4)[C@@H]3C[C@@H]21 | -5.13 | -8.82 |
| CS(=O)(=O)N1CCC[C@H]2CN3CCc4cc5c(cc4[C@@H]3C[C@@H]21)OCO5 | -5.65 | -7.56 |
| CCCCS(=O)(=O)N1CCC[C@H]2CN3CCc4ccccc4[C@@H]3C[C@@H]21 | -5.3 | -7.42 |
| CN1C[C@H]2CCCN(S(C)(=O)=O)[C@H]2C[C@H]1c1ccc2c(c1)OCO2 | -4.82 | -5.38 |

— ChEMBL document CHEMBL1125249, “Structure-affinity relationships of 12-sulfonyl derivatives of 5,8,8a,9,10,11,12,12a,13,13a-decahydro-6H-isoquino[2,1-g][1 ,6] naphthyridines at alpha-adrenoceptors” (J Med Chem, 1991)
